Assay results from ChEMBL document CHEMBL1158357, “Synthesis of [1,2,4]triazolo[1,5-a]pyridines of potential PGE2 inhibitory properties” (2009).

Assays:
[1] = tested on: Rattus norvegicus; assay: Antiinflammatory activity in Wistar albino rat assessed as inhibition of carrageenan-induced paw edema volume at 50 mg/kg, ip administered 1 hr prior to carrageenan challenge measured after 3 hrs; parameters: scale not given: the % may be the effect or the level left; conditions: route intraperitoneal
[2] = tested on: Rattus norvegicus; assay: Antiinflammatory activity in Wistar albino rat assessed as inhibition of carrageenan-induced paw edema volume at 50 mg/kg, po administered 1 hr prior to carrageenan challenge measured after 4 hrs relative to indomethacin; format: functional; parameters: scale not given: the % may be the effect or the level left
[3] = tested on: Rattus norvegicus; assay: Antiinflammatory activity against carrageenan-induced inflammation in albino rat air pouch model assessed as PGE2 level at 50 mg/kg, po administered […] before carrageenan challenge measured after 6 hrs; format: functional
Summary of the method: (§1)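 Male albino rats (200–250 g), 6 per group. A dorsal air pouch was made with 20 ml air s.c. on day 1, 10 ml two days later and 10 ml on day 5. Next day, rats were dosed orally in saline with a few drops of Tween 80 (controls: sterile saline), then given 2 ml 1% carrageenan in saline into the pouch. Exudate was aspirated 6 h later under ether, stored at -20 °C, and PGE2 measured by ELISA kit.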

[4] = tested on: Rattus norvegicus; assay: Antiinflammatory activity in Wistar albino rat assessed as inhibition of carrageenan-induced paw edema volume at 50 mg/kg, po administered 1 hr prior to carrageenan challenge measured after 3 hrs; format: functional
[5] = tested on: Rattus norvegicus; assay: Antiinflammatory activity in Wistar albino rat assessed as inhibition of carrageenan-induced paw edema volume at 50 mg/kg, ip administered 1 hr prior to carrageenan challenge measured after 4 hrs; conditions: route intraperitoneal
[6] = tested on: Rattus norvegicus; assay: Antiinflammatory activity in Wistar albino rat assessed as inhibition of carrageenan-induced paw edema volume at 50 mg/kg, po administered 1 hr prior to carrageenan challenge measured after 1 hr; format: functional
[7] = tested on: Rattus norvegicus; assay: Antiinflammatory activity in Wistar albino rat assessed as inhibition of carrageenan-induced paw edema volume at 50 mg/kg, po administered 1 hr prior to carrageenan challenge measured after 4 hrs; parameters: scale not given: the % may be the effect or the level left
[8] = tested on: Rattus norvegicus; assay: Antiinflammatory activity in Wistar albino rat assessed as inhibition of carrageenan-induced paw edema volume at 50 mg/kg, po administered 1 hr prior to carrageenan challenge measured after 2 hrs; format: functional
[9] = tested on: Rattus norvegicus; assay: Antiinflammatory activity in Wistar albino rat assessed as inhibition of carrageenan-induced paw edema volume at 50 mg/kg, ip administered 1 hr prior to carrageenan challenge measured after 1 hr; parameters: scale not given: the % may be the effect or the level left; conditions: route intraperitoneal
[10] = tested on: Rattus norvegicus; assay: Antiinflammatory activity in Wistar albino rat assessed as inhibition of carrageenan-induced paw edema volume at 50 mg/kg, ip administered 1 hr prior to carrageenan challenge measured after 2 hrs; parameters: scale not given: the % may be the effect or the level left; conditions: route intraperitoneal
[11] = tested on: Rattus norvegicus; assay: Antiinflammatory activity against carrageenan-induced inflammation in albino rat air pouch model assessed as PGE2 level at 10 mg/kg, po administered […] before carrageenan challenge measured after 6 hrs; format: functional
Summary of the method: as §1

Row | SMILES | Activity [1] [%] | Activity [2] [%] | Activity [3] [pg/mL] | Activity [4] [mL] | Activity [5] [mL] | Activity [6] [mL] | Activity [7] [%] | Activity [8] [mL] | Activity [9] [%] | Activity [10] [%] | Activity [11] [pg/mL]
1 | CCn1c([S-])n[n+]2c(N)c(C#N)c(-c3ccccc3OCCOc3ccccc3-c3c(C#N)c(N)[n+]4nc([S-])n(CC)c4c3C#N)c(C#N)c12 | 40 | 114 | 87.67 | 0.312 | 0.16 | 0.188 | 77.3 | 0.232 | 9.2 | 30.1 | –
2 | N#Cc1c(-c2ccc(N3CCOCC3)cc2)c(C#N)c2n(Cc3ccccc3)c([S-])n[n+]2c1N | 6.7 | 58 | – | 0.485 | 0.428 | 0.207 | 39.3 | 0.328 | 0 | 1.2 | –
3 | Cn1c([S-])n[n+]2c(N)c(C#N)c(-c3ccc(N4CCOCC4)cc3)c(C#N)c12 | 41.7 | 67 | – | 0.303 | 0.385 | 0.203 | 45.4 | 0.275 | 1.9 | 17.2 | –
4 | CN1CCN(c2ccc(-c3c(C#N)c(N)[n+]4nc([S-])n(C)c4c3C#N)cc2)CC1 | 38.1 | 54 | – | 0.322 | 0.447 | 0.172 | 36.6 | 0.287 | 16.9 | 13.6 | –
5 | C=CCn1c([S-])n[n+]2c(N)c(C#N)c(-c3ccc(N4CCOCC4)cc3)c(C#N)c12 | 25.6 | 89.4 | – | 0.387 | 0.278 | 0.188 | 60.6 | 0.268 | 9.2 | 19.3 | –
6 | Cn1c([S-])n[n+]2c(N)c(C#N)c(-c3ccccc3OCCCOc3ccccc3-c3c(C#N)c(N)[n+]4nc([S-])n(C)c4c3C#N)c(C#N)c12 | 41 | 110.9 | 92.17 | 0.307 | 0.175 | 0.19 | 75.2 | 0.257 | 8.2 | 22.6 | –
7 | CCn1c([S-])n[n+]2c(N)c(C#N)c(-c3ccc(N4CCOCC4)cc3)c(C#N)c12 | 38.1 | 81.1 | – | 0.322 | 0.317 | 0.118 | 55 | 0.232 | 43 | 30.1 | –
8 | N#Cc1c(-c2ccc(N3CCCCC3)cc2)c(C#N)c2n(Cc3ccccc3)c([S-])n[n+]2c1N | 39.8 | 99.4 | 102.33 | 0.313 | 0.23 | 0.192 | 67.4 | 0.325 | 7.2 | 2.1 | –
9 | CCn1c([S-])n[n+]2c(N)c(C#N)c(-c3ccc(N4CCCCC4)cc3)c(C#N)c12 | 55.8 | 90.6 | – | 0.23 | 0.272 | 0.142 | 61.4 | 0.11 | 31.4 | 66.9 | –
10 | COc1ccc2c(c1)c(CC(=O)O)c(C)n2C(=O)c1ccc(Cl)cc1 [INDOMETHACIN] | 65.4 | – | – | 0.18 | 0.227 | 0.09 | 67.8 | 0.158 | 56.5 | 52.4 | 98.33
11 | Cn1c([S-])n[n+]2c(N)c(C#N)c(-c3ccc(N4CCCCC4)cc3)c(C#N)c12 | 32.1 | 75.4 | – | 0.353 | 0.345 | 0.202 | 51.1 | 0.298 | 2.4 | 10.2 | –
12 | C=CCn1c([S-])n[n+]2c(N)c(C#N)c(-c3ccc(N4CCCCC4)cc3)c(C#N)c12 | 35 | 101 | 94.5 | 0.338 | 0.222 | 0.16 | 68.5 | 0.307 | 22.7 | 7.5 | –
13 | Cn1c([S-])n[n+]2c(N)c(C#N)c(-c3ccccc3OCCOc3ccccc3-c3c(C#N)c(N)[n+]4nc([S-])n(C)c4c3C#N)c(C#N)c12 | 28.8 | 86.4 | – | 0.37 | 0.292 | 0.097 | 58.6 | 0.293 | 53.1 | 11.7 | –
